Measurements from publication PMC5147544 (Science signaling, 2016).
One block for each substance: values may come before it.

Experiments:
Neuro2A cells = Neuro2A cells (Mus musculus, UniProt P30731); test: Neurite outgrowth assay; type: cell-based; details: 1 μM peptide, 16 to 20 hours at 37°C, protease inhibitor cocktail; Fig. 3A
Method in brief: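 Neuro2A cells were plated on poly-L-lysine, 20,000 per well, in 10% FBS medium. Next day, in serum-free medium, cells got 1 μM peptide or vehicle with protease inhibitors for 16–20 h at 37°C. Sequential 40× images covered ~300–500 cells, with repeats on different days. Blinded scoring: a cell counted positive if its neurite was longer than twice the cell diameter.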

[1] = intracerebroventricular administration; cited from earlier work
hGPR83 [2] = target: T1, hGPR83 (Homo sapiens, UniProt Q9NYM4); test: Displacement of [125I]Tyr-rPEN binding to CHO hGPR83 cell membranes; details: Fig. 4D
Method in brief: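 Membranes were prepared from CHO cells expressing untagged hGPR83 by homogenising in ice-cold 20 mM tris-Cl, 250 mM sucrose, 2 mM EGTA, 1 mM MgCl₂ (pH 7.4), then spinning at 27,000g. Membranes (50 μg) were incubated 1 h at 37°C in 50 mM tris-Cl (pH 7.4) plus protease inhibitors with 3 nM [¹²⁵I]Tyr-rPEN and competitor peptide (0 to 10 μM). Samples were filtered on GF/B, washed three times with ice-cold buffer and counted by scintillation.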

hGPR83 [3] = target: T1, hGPR83; test: [35S]GTPγS binding in membranes from CHO hGPR83 cells; type: biochemical; details: membranes 20 μg; Fig. 4E
Method in brief: (§1)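 Membranes (20 μg) were incubated 1 h at 30°C with peptide (0 to 1 μM final), 2 mM GDP and 0.5 nM [³⁵S]GTPγS. Buffer was 50 mM Hepes, 5 mM MgCl₂, 100 mM NaCl, 1 mM EDTA (pH 7.4) with protease inhibitors. Nonspecific binding was taken with 10 μM cold GTPγS, and basal as GDP without ligand. Samples were filtered on GF/B, washed three times with ice-cold 50 mM tris-Cl and counted by scintillation.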

[4] = [35S]GTPγS binding in membranes from control CHO cells; type: biochemical, Chinese hamster; details: membranes 20 μg, CHO alone; Fig. 4E
Method in brief: as §1

[5] = target: mouse hypothalamic membranes (Mus musculus, UniProt P30731); test: Displacement of [125I]Tyr-rPEN binding in mouse hypothalamic membranes; details: [125I]Tyr-rPEN 3 nM, membranes 30 μg, peptide 0 to 10 μM; Fig. 1C
[6] = target: endogenous mouse GPR83 in brain (hypothalamus, hippocampus, PVN) (mouse (endogenous in hypothalamus, hippocampus)) (UniProt P30731); test: radioligand binding
Chain of endogenous mouse GPR83 in brain (hypothalamus, hippocampus, PVN) (mouse (endogenous in hypothalamus, hippocampus)) (P30731 18-423): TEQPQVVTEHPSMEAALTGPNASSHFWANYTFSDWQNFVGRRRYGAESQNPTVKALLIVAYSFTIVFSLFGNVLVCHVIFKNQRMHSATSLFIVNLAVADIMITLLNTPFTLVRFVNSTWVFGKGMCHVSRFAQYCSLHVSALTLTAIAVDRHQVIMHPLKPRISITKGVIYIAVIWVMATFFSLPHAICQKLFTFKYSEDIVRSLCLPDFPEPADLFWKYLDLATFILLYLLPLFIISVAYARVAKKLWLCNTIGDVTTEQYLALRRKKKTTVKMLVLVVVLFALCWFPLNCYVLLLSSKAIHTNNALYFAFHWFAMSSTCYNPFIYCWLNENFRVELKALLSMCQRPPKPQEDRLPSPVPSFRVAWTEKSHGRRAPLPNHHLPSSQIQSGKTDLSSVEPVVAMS

T1 sequence (Q9NYM4 17-423): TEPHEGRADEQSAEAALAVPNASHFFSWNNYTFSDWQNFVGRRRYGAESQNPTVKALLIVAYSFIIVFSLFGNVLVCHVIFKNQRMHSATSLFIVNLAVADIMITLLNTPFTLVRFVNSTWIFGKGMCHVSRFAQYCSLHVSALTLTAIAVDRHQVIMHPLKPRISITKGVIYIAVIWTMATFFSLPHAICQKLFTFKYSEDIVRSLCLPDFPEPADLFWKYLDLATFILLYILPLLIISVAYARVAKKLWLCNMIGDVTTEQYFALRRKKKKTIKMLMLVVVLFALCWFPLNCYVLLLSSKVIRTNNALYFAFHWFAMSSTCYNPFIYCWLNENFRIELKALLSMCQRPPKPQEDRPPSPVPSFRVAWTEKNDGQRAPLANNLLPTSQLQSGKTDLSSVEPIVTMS
Chain of Neuro2A cells (P30731 18-423): as the sequence (P30731 18-423) above
Chain of mouse hypothalamic membranes (P30731 18-423): as above

Substance: bigLEN: proSAAS-derived peptide bigLEN, species form not stated at this place (LETPAPQVPARRLLPP; Big LEN; UniProt Q9UHG2 245-260, looked up)
- effect on food intake [1]: did not elicit a significant effect

Substance: PEN: proSAAS-derived peptide PEN, species form not stated at this place (AADHDVGSELPPEGVLGALLRV; PEN; UniProt Q9UHG2 221-242, looked up)
- effect on food intake [1]: did not elicit a significant effect

Substance: N-terminally tyrosinated, radioiodinated rat PEN (peptide)
- Kd [6]: 8 nM

Now from value to substance, other results behind:

- number of neurites (Neuro2A cells): significantly increased
Substance: mbigLEN: mouse bigLEN, proSAAS-derived neuropeptide that activates GPR171 (LENPSPQAPARRLLPP; Big LEN; UniProt Q9QXV0 243-258, looked up)

- displacement of [125I]Tyr-rPEN (hGPR83 [2]; 10 μM NPY, not significant (one-way ANOVA, P = 0.37)): ~ 20%
- displacement of [125I]Tyr-rPEN (hGPR83 [2]; NPY at concentrations below 1 μM, [125I]Tyr-rPEN 3 nM, membranes 50 μg): did not displace
- GTPγS binding (hGPR83 [3]): small increase
Substance: neuropeptide Y [NPY]
- GTPγS binding [4]: small increase

- competition for [125I]Tyr-rPEN binding [5]: did not compete for binding
Substance: LENPSPQAPA [rlittleLEN]

- number of neurites (Neuro2A cells): significantly increased
Substance: rSAAS: rat SAAS, proSAAS-derived peptide (ARPVKEPRSLSAASAPLAETSTPLRL; Big SAAS; UniProt Q9QXU9 34-59, looked up)
